Bioassay records (PubChem)
SIRT5 block: inhibitors of human sirtuin-5 desuccinylase; Q9NXA8; Purified SirT5, succinyl-peptide AMC, trypsin-coupled fluorescence; inhibition, % at 15 µM; hit rate 1.1% among 330,000; AID 652115; in the data active means inhibition above about 15%; inconclusive means no clear call, values can overlap the other calls
Target sequence (Q9NXA8 whole entry, looked up): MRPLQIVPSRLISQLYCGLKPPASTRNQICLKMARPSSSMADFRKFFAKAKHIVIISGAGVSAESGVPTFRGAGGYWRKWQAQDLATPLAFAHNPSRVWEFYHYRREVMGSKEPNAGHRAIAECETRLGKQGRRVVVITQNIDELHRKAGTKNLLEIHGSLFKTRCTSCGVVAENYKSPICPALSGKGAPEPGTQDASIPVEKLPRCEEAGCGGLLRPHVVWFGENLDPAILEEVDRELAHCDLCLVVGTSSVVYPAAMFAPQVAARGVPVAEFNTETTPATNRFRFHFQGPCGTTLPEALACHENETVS
CAL PDZ FP-1: inhibitors of human CAL PDZ peptide binding; purified CAL PDZ, TMR-peptide fluorescence polarization, 1 h; inhibition, % at 24.9 µM; Q9HD26; AID 602252; hit rate 0.92% among 300,000;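 active means mean inhibition of at least 30% with at least half of replicates also reaching 30%; inconclusive means no clear call, values can overlap the other calls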;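 further: 0% = DMSO neutral control and 100% = excess unlabeled competitor peptide PRC23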
CAL PDZ FP-2: human CAL PDZ-peptide interaction inhibition. Q9HD26. purified CAL PDZ, TMR-peptide fluorescence polarization, 1 h. inhibition, % at 20 µM. hit rate 0.02% among 330,000;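 active means highest replicate inhibition of at least 40%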;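 further: plate controls were DMSO neutral control wells for no effect and unlabeled competitor peptide control wells for full effect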
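Read-out basis: mP drop reported as inhibition | Assay system: Tagged CAL PDZ protein CerCALP, purified | Benchmarks: Unlabelled peptide for full inhibition, DMSO wells as neutral | Schedule: 1 h incubation at room temperature before polarization reading | Buffer or medium: Sodium phosphate/NaCl buffer pH 7.4 with TCEP, IgG, Thesit | Doses: Single point, 20 µM | Measured by: Fluorescence polarization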
DENV2 CPE rescue: inhibitors of DENV2 cytopathic effect; DENV2-infected cells, cytopathic effect rescue, plate reader; CPE inhibition, % at 9.99 µM; hit rate 1.7% among 350,000; AID 651640; in the data active means CPE inhibition above about 20%, passing the limit was not always enough; inconclusive means no clear call, values can overlap the other calls; tested in BHK-21 cells;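 further: 0% = median of neutral control wells and 100% = median of positive control wells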
S100A4 inh HTS: S100A4-myosin IIA interaction inhibition; P26447; S100A4/TAMRA-MyoIIA peptide fluorescence polarization; inhibition, % at 10.7 µM; hit rate 0.14% among 360,000;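 active means mean inhibition of at least 70% across replicates, with every replicate also reaching that level; inconclusive means mean inhibition reaches 70% but some replicates fall short; inactive means mean inhibition below 70%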
Target sequence (P26447 whole entry, looked up): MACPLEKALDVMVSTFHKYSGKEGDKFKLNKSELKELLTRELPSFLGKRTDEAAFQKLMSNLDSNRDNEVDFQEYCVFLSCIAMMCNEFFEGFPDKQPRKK
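Assay system: human S100A4 monomer with TAMRA-labelled myosin IIA peptide / Buffer or medium: Calcium-containing HEPES buffer, pH 7.2 / Reagent: TAMRA-labelled myosin IIA heavy-chain peptide probe, 5 nM / Compound: one dose per compound / Timing: polarization read 5 min after assay mix addition, stable 5–60 min / Benchmarks: neutral control DMSO, positive control TFP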
ERAP1 inh: blocks human ERAP1 aminopeptidase activity; recombinant ERAP1, Leu-AMC fluorescence, 60 min; inhibition, % at 10.7 µM; hit rate 0.15% among 340,000;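 active means mean replicate inhibition of at least 30%, or all replicates individually reaching that 30% level; inactive means mean below 30% and not every replicate reaching it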;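 further: 0% = neutral control wells and 100% = L-leucinethiol positive control wells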
An asterisk follows results filed as active; ? = inconclusive; · = no result given. Shown are actives, neighbours in structure and some others; about 2.9% of the full set was active somewhere.

SMILES	SIRT5 block	CAL PDZ FP-1	CAL PDZ FP-2	DENV2 CPE rescue	S100A4 inh HTS	ERAP1 inh
Cc1ccc(S(=O)(=O)Nc2ccc3c(c2)C(=O)N([C@@H](C)CO)C[C@H](C)[C@@H](CN(C)C(=O)NC(C)C)OCCCC[C@@H](C)O3)cc1	3.4	·	·	22.4*	1.4	-2.1
O=C(CCN1C(=O)/C(=C/c2cccs2)SC1=S)Nc1ccc(C(=O)O)c(O)c1	16.0*	-7.6	-1.9	0.7	-0.3	-20.7
O=C1CCc2cc(S(=O)(=O)N3CCCCC3)cc3c2N1CCC3	3.5	·	0.0	-6.4	72.8*	3.6
CCC(=O)N1CC2(C1)[C@H](c1ccccc1)[C@@H](CO)N2C(=O)NC(C)C	0.1	·	·	29.1*	3.3	3.5
CN(Cc1ccccc1)C(=O)COC(=O)c1cc([N+](=O)[O-])ccc1N1CCOCC1	0.4	·	-1.4	8.5	-0.3	8.2
O=C(Cc1cccc(C(F)(F)F)c1)Nc1ccc(S(=O)(=O)N2CCCC2)cc1	1.1	-1.4	-0.1	79.0*	-6.0	1.5
O=C(CCN=C1NS(=O)(=O)c2ccccc21)OCC(=O)c1ccccc1Cl	16.0*	-1.2	-1.5	1.8	-4.3	6.1
C[C@@H]1CCCCO[C@@H](CN(C)C(=O)c2ccccc2)[C@@H](C)CN([C@H](C)CO)C(=O)c2cc(NC(=O)CCC(F)(F)F)ccc2O1	0.8	·	·	93.4*	7.7	-1.5
C[C@H]1CCCCO[C@H](CN(C)CC2CCCCC2)[C@@H](C)CN([C@@H](C)CO)C(=O)c2cc(NC(=O)Nc3cccc4ccccc34)ccc2O1	0.2	·	·	4.1	-6.6	-1.8
C[C@H]1CCCCO[C@H](CN(C)Cc2ccc(C(F)(F)F)cc2)[C@@H](C)CN([C@@H](C)CO)C(=O)c2cc(NC(=O)c3ccncc3)ccc2O1	8.6	·	·	-0.2	5.7	-0.8
O=C(OCC(=O)N1CCCC1)c1cncc(Br)c1	·	-4.6	·	·	·	·
C[C@@H]1CN([C@@H](C)CO)C(=O)c2cccc(NS(=O)(=O)c3ccccc3)c2O[C@@H]1CN(C)S(=O)(=O)c1cccs1	1.6	·	·	8.1	-0.3	-1.8
COc1ccccc1CNC(=O)CC1Sc2ccccc2NC1=O (stereo unspecified)	-4.2	62.2*	-0.3	-2.7	-1.7	2.0
Cc1ccc([C@H]2C(C(=O)O)=C[C@@H](C(C)(C)C)N2S(=O)(=O)c2ccc(C)cc2)cc1	1.2	·	-1.9	?	-7.1	-0.4
Cc1noc(C)c1S(=O)(=O)Nc1ccc2c(c1)C(=O)N([C@H](C)CO)C[C@@H](C)[C@@H](CN(C)C(=O)NC(C)C)OCCCC[C@H](C)O2	1.4	·	·	-10.5	-15.5	0.7
CC(C)C[C@H](NC(=O)c1nc[nH]c1C(=O)NCC(=O)OCc1ccccc1)C(=O)OC(C)(C)C	20.7*	-3.2	0.4	-2.4	-1.7	1.2
COCC(=O)Nc1ccc2c(c1)C(=O)N(C)[C@H]1CC[C@H](CC(=O)NC3CCCC3)O[C@H]1CO2	·	·	·	-1.3	·	·
C[C@@H]1CN([C@H](C)CO)S(=O)(=O)c2ccc(C#Cc3ccc(F)cc3)cc2O[C@@H]1CN(C)S(=O)(=O)c1ccc(F)cc1	30.0*	·	·	0.1	-6.9	1.3
C[C@H](CO)N1C[C@H](C)[C@H](CN(C)CC2CC2)Oc2ccc(NS(=O)(=O)c3cn(C)cn3)cc2C1=O	1.0	·	·	-3.5	-34.7	0.9
C[C@H]1CN([C@@H](C)CO)S(=O)(=O)c2ccc(C#CC3CCCC3)cc2O[C@H]1CN(C)C	0.3	·	·	32.0*	-3.3	-7.4
CCCNC(=O)N1CC2(C1)[C@H](c1ccccc1)[C@H](CO)N2Cc1cccc(Cl)c1	1.6	·	·	2.9	9.8	-0.8
C[C@@H]1CCCCO[C@H](CN(C)Cc2ccccc2)[C@@H](C)CN([C@H](C)CO)C(=O)c2cc(NC(=O)Nc3ccc(F)cc3)ccc2O1	-6.0	·	·	-5.1	10.9	2.3
CC(=O)N1CCC2(CC1)C/C(=N\NC(=S)Nc1ccccc1C)c1cc(O)ccc1O2	20.8*	·	-5.6	3.7	-2.1	-3.0
CN(C)CC#Cc1ccc([C@@H]2[C@@H](CO)N3C(=O)CN(C(=O)c4ccc(F)cc4)C[C@@H]23)cc1	1.7	·	·	-4.8	-1.8	-0.3
O=C(NNC(=O)c1cccs1)c1ccncc1	21.8*	-1.8	1.0	-2.4	3.4	-0.8
SMILES	SIRT5 block	CAL PDZ FP-1	CAL PDZ FP-2	DENV2 CPE rescue	S100A4 inh HTS	ERAP1 inh
C/C=C/c1ccc(C2[C@@H]3CN(S(=O)(=O)c4ccccc4C)C[C@H]2N3)cc1 (stereo partly specified)	2.7	·	·	-5.3	-9.7	-1.0
C[C@@H]1CN([C@H](C)CO)C(=O)CCCn2cc(nn2)CO[C@@H]1CN(C)S(=O)(=O)c1ccc(F)cc1	-0.3	·	·	-5.1	-4.6	2.2
C[C@H](CO)N1C[C@H](C)[C@H](CN(C)CC2CC2)Oc2cc(C#Cc3ccc(F)cc3)ccc2S1(=O)=O	16.9*	·	·	2.9	5.1	6.5
COc1ccc(-c2ccc3c(c2)[C@@H]2[C@@H](CCN2Cc2ccccc2F)[C@H](CO)N3)cc1	3.0	·	·	23.1*	0.5	0.8
CC(C)(C)c1ccc(C(=O)NNC(=O)c2cccc(-n3cnnn3)c2)cc1	3.7	·	-0.5	1.3	-7.0	·
COCC(=O)N1[C@H](CO)[C@@H](c2ccc(-c3cccc(OC)c3)cc2)C12CN(C(C)=O)C2	-5.1	·	·	28.0*	-7.9	-1.6
Clc1cc(Br)ccc1OCCN1CCOCC1	26.4*	-0.8	-1.8	-7.4	18.9	2.6
O=C(C[C@H]1CC[C@H]2[C@@H](COC[C@@H](O)CN2C(=O)c2ccccc2F)O1)NCc1ccccc1	-1.9	·	·	-3.7	13.3	1.8
O=C(O/N=C1\CCS(=O)(=O)c2sccc21)c1c(F)cccc1F	2.2	1.7	-2.8	0.9	9.6	-2.4
CCOC(=O)N(C)C[C@H]1OCc2ccccc2-c2ccccc2C(=O)N([C@H](C)CO)C[C@@H]1C	20.7*	·	·	-3.5	-6.9	2.1
C[C@H]1CN([C@@H](C)CO)S(=O)(=O)c2ccc(/C=C/c3ccccc3)cc2O[C@@H]1CN(C)C(=O)NC1CCCC1	31.9*	·	·	-3.9	7.3	2.3
CC(NC(=O)c1ccc(C(C)(C)C)cc1)C(c1cccs1)N1CCOCC1 (stereo unspecified)	-4.4	1.2	-1.6	-3.9	-8.7	4.3
C[C@@H]1CCCCO[C@@H](CN(C)S(=O)(=O)c2ccc(F)cc2)[C@H](C)CN([C@H](C)CO)C(=O)c2cc(NS(=O)(=O)c3ccc(Cl)cc3)ccc2O1	16.5*	·	·	-4.3	-2.5	-0.6
Cn1cnc(S(=O)(=O)N[C@@H]2C=C[C@@H](CC(=O)N3CCN(c4ccccc4)CC3)O[C@H]2CO)c1	6.9	·	·	12.5	2.7	-1.7
C[C@@H]1CCCCO[C@@H](CN(C)C(=O)C2CCCCC2)[C@H](C)CN([C@@H](C)CO)C(=O)c2cc(NC(=O)Nc3ccc(F)cc3)ccc2O1	19.2*	·	·	24.7*	6.0	0.7
Cc1ccccc1NC(=O)Cn1c([N+](=O)[O-])cnc1C	·	·	-1.1	·	·	·
COc1ccc(Cl)cc1N1C(=O)CC(N2CCN(S(=O)(=O)c3ccccc3F)CC2)C1=O (stereo unspecified)	-1.4	·	-3.1	37.5*	-1.6	0.1
CCOC(=O)Cn1cc(-c2ccccc2)nn1	·	-1.8	-0.7	·	·	·
C[C@@H]1CN([C@@H](C)CO)C(=O)c2cccc(NS(=O)(=O)c3cn(C)cn3)c2O[C@H]1CN(C)S(=O)(=O)c1cccs1	-5.1	·	·	18.8	-19.4	-0.5
